Test results taken from ChEMBL document CHEMBL4052664, “Novel pyridyl nitrofuranyl isoxazolines show antibacterial activity against multiple drug resistant Staphylococcus species” (Bioorg Med Chem, 2017).
≈ marks a conversion by molar mass, not a printed value. Calls of active or inactive are those of the source. No cut-off for these calls is given here.

Key:
Staphylococcus aureus [1] = test: Antibacterial activity against Staphylococcus aureus BGW541 after 20 hrs by broth microdilution method; format: functional; conditions: BGW541, 20 h
Summary of the method: (§1)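 Broth microdilution per CLSI guidelines in Mueller Hinton Broth. Growth was read as optical density at 600 nm after 20 hours. The MIC was taken as the lowest drug concentration at which OD600 stayed below 0.10. Run in triplicate.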

Staphylococcus aureus [2] = test: Antibacterial activity against methicillin-resistant Staphylococcus aureus EMRSA-16 after 20 hrs by broth microdilution method; format: functional; conditions: EMRSA-16, 20 h
Summary of the method: (§2)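 Broth microdilution per CLSI guidelines in Mueller Hinton Broth. Growth read as optical density at 600 nm after 20 h. MIC taken as the lowest concentration giving OD600 below 0.10. Run in triplicate.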

[3] = test system: Staphylococcus epidermidis; test: Antibacterial activity against Staphylococcus epidermidis ATCC 35984 after 20 hrs by broth microdilution method; format: functional; conditions: RP62A; summary of the method: as §1
Staphylococcus aureus [4] = test: Antibacterial activity against Staphylococcus aureus isolate 13142 after 20 hrs by broth microdilution method; format: functional; conditions: isolate 13142, 20 h; summary of the method: as §1
Staphylococcus aureus [5] = test: Antibacterial activity against methicillin-sensitive Staphylococcus aureus ATCC 9144 after 20 hrs by broth micro dilution method; format: functional; conditions: ATCC 9144, 20 h; summary of the method: as §1
Staphylococcus aureus [6] = test: Antibacterial activity against methicillin-resistant Staphylococcus aureus NCTC 12493 after 20 hrs by broth microdilution method; format: functional; conditions: NCTC 12493, 20 h; summary of the method: as §2
Staphylococcus aureus [7] = test: Antibacterial activity against Staphylococcus aureus NCTC 6571 after 20 hrs by broth microdilution method; format: functional; conditions: NCTC 6571, 20 h; summary of the method: as §1
Staphylococcus aureus [8] = test: Antibacterial activity against Staphylococcus aureus NCTC 8325 after 20 hrs by broth microdilution method; format: functional; conditions: NCTC 8325, 20 h; summary of the method: as §1
Staphylococcus aureus [9] = test: Antibacterial activity against Staphylococcus aureus A1988 after 20 hrs by broth microdilution method; format: functional; conditions: A1988, 20 h; summary of the method: as §1
Staphylococcus aureus [10] = test: Antibacterial activity against methicillin-resistant Staphylococcus aureus EMRSA-15 after 20 hrs by broth microdilution method; format: functional; conditions: EMRSA-15, 20 h; summary of the method: as §2
Pseudomonas aeruginosa [11] = test: Antibacterial activity against Pseudomonas aeruginosa PAO1 after 20 hrs by broth micro dilution method; format: functional; conditions: PAO1, 20 h; summary of the method: as §1
HeLa = test: Cytotoxicity against human HeLa cells assessed as reduction in cell viability after 96 hrs by MTT assay; format: cell-based
Summary of the method: (§3)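 HeLa cells were kept in DMEM with 10% FBS, 2 mM L-glutamine, non-essential amino acids and penicillin-streptomycin at 37 °C, 5% CO2. 10,000 cells per well were plated and left 24 h. Compound was then added in triplicate for 96 h continuous exposure. MTT read-out was absorbance at 570 nm. IC50 came from dose-response analysis.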

Acinetobacter baumannii [12] = test: Antibacterial activity against Acinetobacter baumannii ATCC 17978 after 20 hrs by broth micro dilution method; format: functional; conditions: ATCC 17978, 20 h; summary of the method: as §1
WI-38 = test: Cytotoxicity against human WI38 cells assessed as reduction in cell viability after 96 hrs by MTT assay; format: cell-based; conditions: WI-38, 96 h
Summary of the method: as §3, with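 “WI-38 lung fibroblasts” for “HeLa cells”, “15%” for “10%”, “fitting.” for “analysis.”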

Pseudomonas aeruginosa [13] = test: Antibacterial activity against Pseudomonas aeruginosa NCTC 13437 after 20 hrs by broth micro dilution method; format: functional; conditions: NCTC 13437, 20 h; summary of the method: as §1
Acinetobacter baumannii [14] = test: Antibacterial activity against Acinetobacter baumannii ATCC BAA-1710 after 20 hrs by broth micro dilution method; format: functional; conditions: ATCC BAA-1710, 20 h; summary of the method: as §1
Klebsiella pneumoniae [15] = test: Antibacterial activity against Klebsiella pneumoniae NCTC 13368 after 20 hrs by broth micro dilution method; format: functional; conditions: NCTC 13368, 20 h; summary of the method: as §1
Klebsiella pneumoniae [16] = test: Antibacterial activity against Klebsiella pneumoniae M6 after 20 hrs by broth micro dilution method; format: functional; conditions: M6, 20 h; summary of the method: as §1
Staphylococcus aureus [17] = test: Ratio of MBC to MIC against methicillin-sensitive Staphylococcus aureus ATCC 9144; format: functional
Summary of the method: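 MBC/MIC ratio from the broth microdilution MIC (Mueller Hinton Broth, OD600 <0.10 after 20 h, triplicate) and the MBC (MIC-plate wells at and above the MIC spotted on tryptic soy agar, 37 °C 24 h, no colonies). A ratio of 1 or 2 was taken as bactericidal; 4 or 16 as bacteriostatic.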

Staphylococcus aureus [18] = test: Bactericidal activity against methicillin-sensitive Staphylococcus aureus ATCC 9144 after 24 hrs; format: functional; conditions: ATCC 9144, 24 h
Summary of the method: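 From the MIC plate, 10ul was taken from every well at and above the MIC and spotted onto tryptic soy agar. Plates were incubated 24 h at 37 °C. The MBC was the concentration at which no colonies grew.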

Staphylococcus aureus [19] = test: Bacteriostatic activity against methicillin-resistant Staphylococcus aureus EMRSA-15 at 4 times MIC after 5 to 24 hrs by time kill assay; format: functional
Summary of the method: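 Mueller Hinton Broth flasks (50 mL) inoculated at ~10^6 cfu/mL. Agent added at 4x MIC and shaken at 200 rpm, 37 °C. Samples taken hourly for 8 h and at 24 h. Viable counts by modified Miles-Misra dilution. Values are the average of at least three replicate experiments, SEM shown.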

Structure (SMILES) | MIC (Staphylococcus aureus [1]) | MIC (Staphylococcus aureus [2]) | MIC [3] | MIC (Staphylococcus aureus [4]) | MIC (Staphylococcus aureus [5]) | MIC (Staphylococcus aureus [6]) | MIC (Staphylococcus aureus [7]) | MIC (Staphylococcus aureus [8]) | MIC (Staphylococcus aureus [9]) | MIC (Staphylococcus aureus [10]) | MIC (Pseudomonas aeruginosa [11]) | IC50 (HeLa) | MIC (Acinetobacter baumannii [12]) | IC50 (WI-38) | MIC (Pseudomonas aeruginosa [13]) | MIC (Acinetobacter baumannii [14]) | MIC (Klebsiella pneumoniae [15]) | MIC (Klebsiella pneumoniae [16]) | also measured
CC1(C)S[C@@H]2[C@H](NC(=O)[C@H](N)c3ccc(O)cc3)C(=O)N2[C@H]1C(=O)O [AMOXICILLIN] | 0.25 to 0.5 µg/mL (≈ 0.684 to 1.37 µM) | > 128 µg/mL | 128 µg/mL (≈ 350 µM) | 0.25 µg/mL (≈ 0.684 µM) | 0.1 to 2 µg/mL (≈ 0.274 to 5.47 µM) | > 128 µg/mL | 0.25 µg/mL (≈ 0.684 µM) | 0.25 to 0.5 µg/mL (≈ 0.684 to 1.37 µM) | > 128 µg/mL | 128 µg/mL (≈ 350 µM) | – | – | – | – | – | – | – | – | –
COc1ccc(CN2CCN(c3ccc(C4CC(c5ccc([N+](=O)[O-])o5)=NO4)cc3)CC2)cn1 (stereo unspecified) | – | 32 µg/mL (≈ 69 µM) | – | – | 32 µg/mL (≈ 69 µM) | – | – | – | – | 128 µg/mL (≈ 276 µM) | > 128 µg/mL | > 50 µM | > 128 µg/mL | > 50 µM | > 128 µg/mL | > 128 µg/mL | > 128 µg/mL | > 128 µg/mL | –
O=[N+]([O-])c1ccc(C2=NOC(c3ccc(N4CCN(Cc5ccncc5)CC4)cc3)C2)o1 (stereo unspecified) | – | 128 µg/mL (≈ 295 µM) | – | – | 16 µg/mL (≈ 36.9 µM) | – | – | – | – | > 128 µg/mL | > 128 µg/mL | > 50 µM | > 128 µg/mL | > 50 µM | > 128 µg/mL | > 128 µg/mL | > 128 µg/mL | > 128 µg/mL | –
CC(C)(C)OC(=O)N1CCN(c2ccc(C3CC(c4ccc([N+](=O)[O-])o4)=NO3)cc2)CC1 (stereo unspecified) | – | > 128 µg/mL | – | – | 32 µg/mL (≈ 72.3 µM) | – | – | – | – | > 128 µg/mL | > 128 µg/mL | > 50 µM | > 128 µg/mL | > 50 µM | > 128 µg/mL | > 128 µg/mL | > 128 µg/mL | > 128 µg/mL | –
O=[N+]([O-])c1ccc(C2=NOC(c3ccc(-c4ccccn4)cc3)C2)o1 (stereo unspecified) | – | > 128 µg/mL | – | – | > 128 µg/mL | – | – | – | – | > 128 µg/mL | – | > 50 µM | – | > 50 µM | – | – | – | – | –
O=C1CN(/N=C/c2ccc([N+](=O)[O-])o2)C(=O)N1 [NITROFURANTOIN] | 16 µg/mL (≈ 67.2 µM) | 16 µg/mL (≈ 67.2 µM) | 16 µg/mL (≈ 67.2 µM) | 16 µg/mL (≈ 67.2 µM) | 16 µg/mL (≈ 67.2 µM) | 16 µg/mL (≈ 67.2 µM) | 16 µg/mL (≈ 67.2 µM) | 16 µg/mL (≈ 67.2 µM) | 16 µg/mL (≈ 67.2 µM) | 16 µg/mL (≈ 67.2 µM) | – | – | – | – | – | – | – | – | –
O=[N+]([O-])c1ccc(C2=NOC(c3ccc(N4CCN(Cc5ccc(F)nc5)CC4)cc3)C2)o1 (stereo unspecified) | – | 16 µg/mL (≈ 35.4 µM) | – | – | 32 µg/mL (≈ 70.9 µM) | – | – | – | – | 128 µg/mL (≈ 284 µM) | > 128 µg/mL | > 50 µM | > 128 µg/mL | > 50 µM | > 128 µg/mL | > 128 µg/mL | > 128 µg/mL | > 128 µg/mL | –
O=[N+]([O-])c1ccc(C2=NOC(c3ccc(-c4ccncc4)cc3)C2)o1 (stereo unspecified) | – | 64 µg/mL (≈ 191 µM) | – | – | 64 µg/mL (≈ 191 µM) | – | – | – | – | 128 µg/mL (≈ 382 µM) | – | > 50 µM | – | > 50 µM | – | – | – | – | –
O=[N+]([O-])c1ccc(C2=NOC(c3ccc(N4CCN(Cc5cccnc5)CC4)cc3)C2)o1 (stereo unspecified) | 8 µg/mL (≈ 18.5 µM) | 32 µg/mL (≈ 73.8 µM) | 4 to 8 µg/mL (≈ 9.23 to 18.5 µM) | 8 to 16 µg/mL (≈ 18.5 to 36.9 µM) | 16 µg/mL (≈ 36.9 µM) | 4 to 8 µg/mL (≈ 9.23 to 18.5 µM) | 16 µg/mL (≈ 36.9 µM) | 16 µg/mL (≈ 36.9 µM) | 8 µg/mL (≈ 18.5 µM) | 16 µg/mL (≈ 36.9 µM) | > 128 µg/mL | > 50 µM | > 128 µg/mL | > 50 µM | > 128 µg/mL | > 128 µg/mL | > 128 µg/mL | > 128 µg/mL | Ratio (Staphylococcus aureus [17]): 8; MBC (Staphylococcus aureus [18]): ≥ 128 µg/mL; Activity (Staphylococcus aureus [19]): Active
COc1cccc2c1C(=O)c1c(O)c3c(c(O)c1C2=O)C[C@@](O)(C(=O)CO)C[C@@H]3O[C@H]1C[C@H](N)[C@H](O)[C@H](C)O1 [DOXORUBICIN] | – | – | – | – | – | – | – | – | – | – | – | 0.071 µM | – | 0.071 µM | – | – | – | – | –
O=[N+]([O-])c1ccc(C2=NOC(c3ccc(-c4cccnc4)cc3)C2)o1 (stereo unspecified) | – | 16 µg/mL (≈ 47.7 µM) | – | – | 32 µg/mL (≈ 95.4 µM) | – | – | – | – | 64 µg/mL (≈ 191 µM) | – | > 50 µM | – | > 50 µM | – | – | – | – | –
O=[N+]([O-])c1ccc(C2=NOC(c3ccc(N4CCN(Cc5ccccn5)CC4)cc3)C2)o1 (stereo unspecified) | 8 to 16 µg/mL (≈ 18.5 to 36.9 µM) | 32 µg/mL (≈ 73.8 µM) | 8 to 16 µg/mL (≈ 18.5 to 36.9 µM) | 8 to 16 µg/mL (≈ 18.5 to 36.9 µM) | 16 µg/mL (≈ 36.9 µM) | 8 µg/mL (≈ 18.5 µM) | 16 to 32 µg/mL (≈ 36.9 to 73.8 µM) | 16 µg/mL (≈ 36.9 µM) | 16 µg/mL (≈ 36.9 µM) | 32 µg/mL (≈ 73.8 µM) | > 128 µg/mL | > 50 µM | > 128 µg/mL | > 50 µM | > 128 µg/mL | > 128 µg/mL | > 128 µg/mL | > 128 µg/mL | Ratio (Staphylococcus aureus [17]): 8; MBC (Staphylococcus aureus [18]): ≥ 128 µg/mL
O=C(O)c1cn(C2CC2)c2cc(N3CCNCC3)c(F)cc2c1=O [CIPROFLOXACIN] | 0.5 µg/mL (≈ 1.51 µM) | 32 µg/mL (≈ 96.6 µM) | 0.125 to 0.5 µg/mL (≈ 0.377 to 1.51 µM) | 0.25 µg/mL (≈ 0.754 µM) | – | 0.5 µg/mL (≈ 1.51 µM) | 0.25 to 0.5 µg/mL (≈ 0.754 to 1.51 µM) | 0.125 to 0.25 µg/mL (≈ 0.377 to 0.754 µM) | 0.25 µg/mL (≈ 0.754 µM) | 32 µg/mL (≈ 96.6 µM) | – | – | – | – | – | – | – | – | –
